SENP6 block – SENP6 protease inhibition; inhibition, % at 10 µM; AID 2599; 330,000 compounds, 1.8% hits; Recombinant SENP6 catalytic domain, aminoluciferin luminescence;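 active = inhibition above about 50% at the single tested dose, limit read from the data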;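 also: plate controls were DMSO wells with enzyme for no effect and DMSO wells lacking enzyme for full effect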
SENP1 inh – SENP1 (human) catalytic domain inhibition; Q9P0U3; inhibition, % at 10 µM; AID 624204; recombinant SENP1 catalytic domain, CyPet-SUMO1-YPet FRET cleavage; 360,000 compounds, 0.21% hits;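 active = inhibition at least 30% at 10 µM, raw YFP signal under a set limit, fluorescence ratio 0.5 to 1.5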;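 also: 0% = enzyme with DMSO and 100% = no enzyme wells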
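Material – human SENP1 catalytic domain · Input – SENP1 enzyme, 20 pM final · Compound dosing – single concentration of 10 µM compound, 0.5% DMSO final · Timing – enzyme reaction for 50 min at room temperature, dark · Measured by – FRET fluorescence in CFP and YFP emission channels · Control set – no-enzyme wells low, DMSO-plus-enzyme wells high control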
SENP7 inh – inhibitors of human SENP7 protease | recombinant SENP7, Z-RLRGG-aminoluciferin luminescence, 40 min | inhibition, % at 5 µM | 330,000 compounds, 1.5% hits | AID 434973;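 active = inhibition above about 50% at the single test dose, limit read from the data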;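 also: plate controls were DMSO with enzyme for no effect and no enzyme buffer wells for full effect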
Target sequence (Q9BQF6 706-1050 limits assumed): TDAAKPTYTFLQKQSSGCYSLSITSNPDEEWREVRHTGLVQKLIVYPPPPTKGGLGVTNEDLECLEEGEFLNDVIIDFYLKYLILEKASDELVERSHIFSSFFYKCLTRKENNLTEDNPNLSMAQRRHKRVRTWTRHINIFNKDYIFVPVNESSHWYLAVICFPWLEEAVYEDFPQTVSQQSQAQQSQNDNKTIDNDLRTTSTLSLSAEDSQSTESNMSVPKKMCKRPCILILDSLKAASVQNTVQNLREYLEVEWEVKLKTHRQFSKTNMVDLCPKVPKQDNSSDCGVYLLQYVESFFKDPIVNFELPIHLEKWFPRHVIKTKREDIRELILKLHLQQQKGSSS
HSP90 refold inh – blocks HSP90-mediated luciferase refolding in reticulocyte lysate | Rabbit reticulocyte lysate, luciferase refolding luminescence, 3 h | 290,000 compounds, 0.91% hits | inhibition, % at 5.6 µM;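 active = inhibition above the screen-wide mean plus 3 SD, computed separately per campaign, cut at about 16% in these data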;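 also: 0% = DMSO wells and 100% = 60 µM geldanamycin wells; inhibitors lower the luminescence because luciferase stays unfolded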
SENP8 block-1 – SENP8 protease inhibition; 330,000 compounds, 1.2% hits; purified SENP8, Z-RLRGG-aminoluciferin cleavage, luminescence; AID 2540; inhibition, % at 10 µM; Q96LD8; in the data active = inhibition above about 50%
SENP8 block-2 – blocks human SENP8 cleavage of Nedd8 substrate; inhibition, % at 20 µM; 360,000 compounds, 0.64% hits; Q96LD8; recombinant SENP8, Nedd8 substrate fluorescence; in the data active = inhibition mostly above about 40%, no sharp cut-off; inactive = mostly below about 27%
HSP90 confirm – confirmation of HSP90 inhibitors; shares compounds with HSP90 refold inh; rabbit reticulocyte lysate, luciferase refolding luminescence, 3 h; inhibition, % at 5.9 µM; 2,300 compounds, 64% hits; in the data active = inhibition above about 18%;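 also: 0% = vehicle wells and 100% = reference inhibitor wells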
luciferase ctr – counter-screen for HSP90 inhibitors: inhibitors of firefly luciferase; shares compounds with HSP90 refold inh; purified native firefly luciferase, luminescence; inhibition, % at 5.9 µM; 2,300 compounds, 48% hits; AID 1847;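 active = inhibition above the mean inhibition of all tested sample wells plus 3 SD, cut at about 10% in these data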;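 also: 0% = DMSO with luciferase and 100% = wells lacking luciferase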
SENP8 confirm – confirmation of human SENP8 protease inhibitors | inhibition, % at 12.5 µM | shares compounds with SENP7 inh | Recombinant SENP8, Z-RLRGG-aminoluciferin luminescence, 60 min | 6,200 compounds, 40% hits;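 active = mean inhibition across replicates above about 50%, limit read from the data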
SENP6 confirm – human SENP6 inhibition, confirmed | shares compounds with SENP7 inh | recombinant SENP6, Z-RLRGG-aminoluciferin luminescence | inhibition, % at 12.5 µM | 6,200 compounds, 58% hits | AID 488915
SENP7 confirm – human SENP7 inhibition, confirmed. shares compounds with SENP7 inh. inhibition, % at 12.5 µM. recombinant SENP7, Z-RLRGG-aminoluciferin luminescence, 40 min. 6,200 compounds, 69% hits
Casp3 SENP sel – caspase-3 inhibition (SENP selectivity assay); shares compounds with SENP7 inh; inhibition, % at 12.5 µM; AID 488918; 6,200 compounds, 60% hits; purified caspase-3, Z-DEVD-aminoluciferin luminescence, 60 min;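 active = mean inhibition above about 50%, limit read from the data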;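 also: plate controls were enzyme with DMSO for no effect and wells without caspase-3 for full effect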
Target sequence (P42574 28-227 limits assumed): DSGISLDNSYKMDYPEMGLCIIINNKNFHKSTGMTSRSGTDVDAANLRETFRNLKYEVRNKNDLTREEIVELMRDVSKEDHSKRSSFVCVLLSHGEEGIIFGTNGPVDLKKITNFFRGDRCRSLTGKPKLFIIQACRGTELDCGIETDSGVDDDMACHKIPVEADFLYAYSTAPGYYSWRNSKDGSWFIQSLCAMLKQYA
Luc interf – counter-screen for SENP inhibitors: luminescence interference; shares compounds with SENP7 inh; Pre-incubated SENP8/Z-RLRGG-aminoluciferin, luciferase luminescence interference; inhibition, % at 12.5 µM; 6,200 compounds, 39% hits;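 active = mean inhibition above about 50% when retested at one dose, limit read from the data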;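 also: plate controls were DMSO wells with completed reaction for no effect and substrate without enzyme for full effect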
* marks the source's active call; other numbers are inactive results; nt = no result given. A selection: hits, their analogues and other compounds. The true share with any hit is near 2.9%.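 The calls were made as follows, unless noted: active = mean inhibition above about 50% in the one-dose retest (limit read from the data); inactive = the rest.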

SMILES	SENP6 block	SENP1 inh	SENP7 inh	HSP90 refold inh	SENP8 block-1	SENP8 block-2	HSP90 confirm	luciferase ctr	SENP8 confirm	SENP6 confirm	SENP7 confirm	Casp3 SENP sel	Luc interf
COc1cc(SC)ccc1C(=O)Nc1ncc(C)s1	96*	-1	94*	80*	89*	-170	88*	85*	90*	91*	100*	89*	35
CCOc1ccc(C(=O)O/N=C(\N)c2ccccn2)cc1	98*	0	100*	82*	97*	7	82*	91*	98*	99*	102*	98*	73*
O=C(O)c1cccc(N/N=C/c2cccc3ccccc23)c1	97*	-32	55*	63*	95*	-35	87*	90*	100*	100*	103*	94*	99*
COc1ccc(NC(=O)c2ccccn2)cc1	94*	-1	91*	35*	81*	0	64*	47*	85*	86*	98*	95*	85*
O=C(CN1CCCC1)N1c2ccccc2C=Cc2ccccc21	-1	-2	-1	-1	-1	-3	nt	nt	nt	nt	nt	nt	nt
COc1ccc(-c2cc(C(=O)N3CCCC3)no2)cc1	74*	4	53*	39*	50	5	57*	42*	49	52*	86*	80*	39
O=C(NCC1CCCN1S(=O)(=O)c1ccccc1)c1cccc(Cl)c1 (centres undefined)	-13	-18	7	nt	-7	-3	nt	nt	nt	nt	nt	nt	nt
COc1ccc(-c2noc(-c3csc([C@@H]4O[C@H](CO)[C@H](O)[C@H](O)[C@H]4O)n3)n2)cc1OC	nt	1	nt	nt	nt	5	nt	nt	nt	nt	nt	nt	nt
Cc1c(C)c2ccc(OCC(=O)Nc3ccccn3)cc2oc1=O	64*	4	95*	25*	48	-341	64*	28*	18	8	-2	11	-8
N/C(=N\OC(=O)/C=C/c1ccccc1Cl)c1ccccn1	95*	-1	89*	28*	86*	-12	55*	57*	91*	90*	100*	85*	88*
CCOP(=O)(OCC)c1cccc(P(=O)(c2ccccc2)c2ccccc2)c1O	-37	2	-2	-3	4	-197	nt	nt	nt	nt	nt	nt	nt
CCOC(=O)c1cnc(Nc2nc3ccccc3o2)nc1C	84*	1	95*	18*	80*	0	86*	75*	74*	75*	99*	93*	34
Oc1cccc(-c2nc3ccccc3s2)c1	96*	-1	95*	24*	92*	-142	50*	34*	-23	95*	102*	87*	95*
CC(C)CC1C(=O)N(Cc2cn(Cc3ccco3)nn2)CCS(=O)(=O)N1Cc1ccc(-c2ccncc2)cc1 (centres undefined)	nt	-3	nt	nt	nt	1	nt	nt	nt	nt	nt	nt	nt
CC(=O)Nc1ccc(NC2=C/C(=N/S(=O)(=O)c3cccs3)c3ccccc3C2=O)cc1	93*	2	54*	55*	79*	69*	67*	-8	90*	96*	85*	51*	2
O=C1C(Cl)=C(NCCc2ccccc2)C(=O)c2ccccc21	nt	6	nt	nt	nt	-82	nt	nt	nt	nt	nt	nt	nt
COc1cccc(NC(=O)c2cc3ccccc3oc2=O)c1	94*	4	100*	28*	90*	17	64*	72*	-8	4	-3	10	5
CC1CCN(C(=O)CCNS(=O)(=O)c2ccc3c(c2)oc(=O)n3C)CC1	13	2	-3	3	3	18	nt	nt	nt	nt	nt	nt	nt
O=c1cc(SCc2ccccc2)nc[nH]1	nt	-1	nt	nt	nt	11	nt	nt	nt	nt	nt	nt	nt
O=C(/C=C/c1ccccc1)Nc1ccc2c(c1)OCCO2	74*	3	75*	32*	67*	11	51*	48*	74*	71*	88*	65*	75*
O=C(NCc1ccco1)c1cc([N+](=O)[O-])ccc1Cl	12	3	10	-4	1	5	nt	nt	nt	nt	nt	nt	nt
COc1cccc(NC(=O)c2ccc3c(c2)OCCO3)c1	94*	1	97*	45*	94*	11	55*	40*	97*	98*	102*	97*	96*
COc1ccc(/C=N/N=C(\N)c2nonc2N)cc1OC	17	0	26	-2	11	13	nt	nt	nt	nt	nt	nt	nt
CN(C(=O)COC(=O)c1ccc(F)c(S(=O)(=O)N2CCOCC2)c1)C1CCS(=O)(=O)C1 (centres undefined)	11	2	4	nt	-1	7	nt	nt	nt	nt	nt	nt	nt
CC(=NCc1ccco1)c1c(C)[nH]n(-c2nc3ccccc3s2)c1=O	65*	-4	2	32*	24	14	50*	16*	3	2	73*	50	17
c1ccc(CSc2nnc(-c3cccs3)o2)cc1	1	2	-2	0	-1	0	nt	nt	nt	nt	nt	nt	nt
O=C(c1cc(-c2ccc(Cl)cc2Cl)on1)N1CCOCC1	62*	1	-9	30*	47	13	46*	43*	49	49	85*	72*	51*
O=C(COC(=O)CNC(=O)c1ccccc1)NC12CC3CC(CC(C3)C1)C2	nt	3	nt	nt	nt	22	nt	nt	nt	nt	nt	nt	nt
CSc1ccc(Cl)c(C(=O)Nc2cc(S(=O)(=O)N3CCOCC3)ccc2N2CCOCC2)c1	4	-1	13	nt	-6	-2	nt	nt	nt	nt	nt	nt	nt

Screening results from PubChem.
